Data set [1] relates to BXPC-3. In words: Cytotoxicity against S100P expressing human BXPC-3 cells assessed as reduction in cell viability at 10 uM measured after 24 hrs by MTS assay. In kind it is functional, cell-based. The method in brief: (§1)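 1 × 10^5 BxPC-3 (RPMI-1640) or Panc-1 (DMEM high glucose) cells, in medium with 10% FBS, were allowed to adhere for 24 h, then given 10 μM compound. MTS absorbance was read at 492 nm every 24 h. Background was subtracted and values normalized to untreated cells. n = 3 separate experiments.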
In general terms: Tetrazolium assays rely on reduction of a dye to a coloured formazan, in cell work by metabolically active cells.

For data set [2], the system named is PANC-1. In words: Cytotoxicity against human PANC-1 cells assessed as LDH release at 10 uM measured after 24 hrs by LDH assay. The data set is classed as functional, cell-based. The method in brief:
(§2)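 1 × 10^5 BxPC-3 (RPMI-1640) or Panc-1 (DMEM high glucose) cells were allowed to adhere for 24 h, then given 10 μM compound. Membrane integrity was measured by LDH release (CytoTox-ONE) every 24 h for up to 3 days, with background OD subtracted.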
(In general: Release of lactate dehydrogenase indicates damage to the cell membrane.)

For data set [3], the system named is PANC-1. Put plainly: Antiinvasive activity in human PANC-1 cells assessed as inhibition of cell invasion at 10 uM incubated for 48 hrs by transwell invasion assay. In kind it is functional, cell-based. The essentials: (§3)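 Matrigel-coated Transwell (PET membrane, 8 μm pores). BxPC-3 (RPMI-1640) or Panc-1 (DMEM) cells were seeded at 2 × 10^5 cells/mL in serum-free medium in the upper chamber, with 10% FBS below as chemoattractant. Cells were given 10 μM compound (0.1% DMSO final) for 48 h at 37 °C, 5% CO2. Invaded cells were Diff-Quik stained and counted in five ×100 fields. Three independent experiments.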

A short description of data set [4]: Aqueous solubility of the compound in 1% DMSO. In kind it is physicochemical. Particulars: buffer.
The species named for the next data set is Homo sapiens. Put plainly: Inhibition of human recombinant S100P/RAGE interaction incubated for 1 hr and measured by ELISA based binding assay. The method in brief: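 His-tagged human S100P, expressed in E. coli BL21 and Ni-NTA purified, was coated at 2 μM in PBS pH 7.4 with 1 mM CaCl2, 10 μM ZnCl2 and 0.5 mM MgCl2 overnight at 37 °C, then blocked with 1% BSA for 2 h. Wells got increasing compound concentrations in triplicate, then human RAGE-Fc for 1 h at 37 °C, anti-human HRP for 1 h, and TMB for 20 min. Read at 450 nm, normalized to S100P+RAGE-Fc; IC50 estimated.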

Data set [5] concerns BXPC-3. Put plainly: Cytotoxicity against S100P expressing human BXPC-3 cells assessed as LDH release at 10 uM measured after 24 hrs by LDH assay. The data set is classed as functional, cell-based. The method in brief:
as §2

Data set [6] in a line: Aqueous solubility of the compound in 0.1% DMSO. The data set is classed as physicochemical. Particulars: buffer.
Data set [7] concerns PANC-1. Put plainly: Cytotoxicity against human PANC-1 cells assessed as reduction in cell viability at 10 uM measured after 24 hrs by MTS assay. In kind it is functional, cell-based. The essentials:
as §1

The test system of data set [8] is BXPC-3. In words: Antiinvasive activity in S100P expressing human BXPC-3 cells assessed as inhibition of cell invasion at 10 uM incubated for 48 hrs by transwell invasion assay. In kind it is functional, cell-based. The essentials:
as §3

For data set [9], the system named is BXPC-3. Put plainly: Antiinvasive activity in S100P expressing human BXPC-3 cells assessed as inhibition of cell invasion at 100 to 200 uM incubated for 48 hrs by transwell invasion assay. The conditions noted are these: dose 100-200 µM.
Data set [10] concerns PANC-1. In words: Antiinvasive activity in human PANC-1 cells assessed as inhibition of cell invasion at 100 to 200 uM incubated for 48 hrs by transwell invasion assay. The conditions noted are these: dose 100-200 µM.

The source made the active and inactive calls. The calls are words filed in the database; no cut-off is given here.

Consider `O=C1C2C3c4ccccc4C(c4ccccc43)C2C(=O)N1c1ccccc1` (centres undefined), for which the result with BXPC-3 [1], in the data set on PANC-1 [2], in the data set with PANC-1 [3], in the data set on BXPC-3 [5] and with PANC-1 [7] was inactive. Moreover, the solubility entry in data set [4] and in data set [6] was “Soluble” in each case. For the same compound, the INH in the data set filed under Homo sapiens was found to be 10 nM. Besides, in the data set on BXPC-3 [8], the result was Active.
In the case of `O=C(Cc1cc(O)n[nH]1)N/N=C/c1c(Cl)cccc1Cl`, the outcome in the data set with BXPC-3 [1], in the data set on PANC-1 [2], with PANC-1 [3], in the data set on BXPC-3 [5] and with PANC-1 [7] was inactive. Moreover, in the data set with BXPC-3 [8], the result was Active.
Regarding `O=C(O)c1cccc(N2C(=O)C3C4c5ccccc5C([N+](=O)[O-])(c5ccccc54)C3C2=O)c1` (centres undefined), the result in the data set on BXPC-3 [1], with PANC-1 [2], with PANC-1 [3], with BXPC-3 [5] and in the data set on PANC-1 [7] was inactive. Further, the INH in the data set filed under Homo sapiens worked out at 10 nM. In the data set with BXPC-3 [8], the result was Active.
For the compound `O=C1C2C3c4ccccc4C(c4ccccc43)C2C(=O)N1c1cccc(F)c1` (centres undefined), the outcome in the data set on BXPC-3 [1], in the data set with PANC-1 [2], in the data set on PANC-1 [3], in the data set with BXPC-3 [5] and in the data set on PANC-1 [7] was inactive. For the same compound, the solubility entry in data set [4] and in [6] was “Soluble” in each case. The INH in the data set filed under Homo sapiens is 10 nM. Further, the outcome in the data set with BXPC-3 [8] was Active.
On to `N#CCCn1cc(C(=O)Nc2ccc(C(=O)O)cc2)c(-c2ccccc2)n1`, for which the outcome in the data set with BXPC-3 [1], with PANC-1 [2], with PANC-1 [3], with BXPC-3 [5] and in the data set on PANC-1 [7] was inactive. In the data set with BXPC-3 [8], the outcome was Active.
As to `O=C(O)c1ccc(N2C(=O)C3C4c5ccccc5C([N+](=O)[O-])(c5ccccc54)C3C2=O)cc1` (centres undefined), the result in the data set with BXPC-3 [1], with PANC-1 [2], with PANC-1 [3], in the data set with BXPC-3 [5] and in the data set with PANC-1 [7] was inactive. The solubility entry in [4] and in data set [6] was “Soluble” throughout. In addition, in the data set filed under Homo sapiens, the INH was below 10 nM. The result in the data set on BXPC-3 [8] was Active.
For `O=C(O)c1cc(=O)c2c(OCC(O)COc3cccc4oc(C(=O)O)cc(=O)c34)cccc2o1`, the outcome in the data set on BXPC-3 [1], in the data set on PANC-1 [2], in the data set on PANC-1 [3], with BXPC-3 [5], in the data set with PANC-1 [7] and in the data set on BXPC-3 [8] was inactive. Moreover, the result in the data set on BXPC-3 [9] and with PANC-1 [10] was Active.
For `O=C1C2C3c4ccccc4C(c4ccccc43)C2C(=O)N1c1ccc(F)cc1` (centres undefined), the outcome with BXPC-3 [1], in the data set with PANC-1 [2], in the data set on PANC-1 [3], in the data set on BXPC-3 [5] and in the data set on PANC-1 [7] was inactive. Also, the solubility entry in data set [4] and in [6] was “Soluble” throughout. Moreover, the INH in the data set listed under Homo sapiens was found to be 10 nM. Moreover, the outcome in the data set on BXPC-3 [8] was Active.
As for `O=C1C2C3c4ccccc4C([N+](=O)[O-])(c4ccccc43)C2C(=O)N1c1cccc(F)c1` (centres undefined), the result with BXPC-3 [1], in the data set on PANC-1 [2], with PANC-1 [3], with BXPC-3 [5] and in the data set on PANC-1 [7] was inactive. The solubility result in data set [4] and in data set [6] was “Soluble” in each case. Besides, the INH in the data set filed under Homo sapiens turned out to be 100 nM. Moreover, the outcome in the data set with BXPC-3 [8] was Active.
For `Cc1ccc(-c2ccc(=O)n(CC(=O)Nc3ccc(-n4cnnn4)cc3)n2)cc1`, the result in the data set with BXPC-3 [1], in the data set with PANC-1 [2], in the data set on PANC-1 [3], with BXPC-3 [5] and in the data set on PANC-1 [7] was inactive. Moreover, in the data set with BXPC-3 [8], the result was Active.
Turning to `COc1ccc(/C=C2/C(=O)NC(=O)N(c3ccc(Cl)c(Cl)c3)C2=O)cc1C(=O)O`, the result in the data set on BXPC-3 [1], in the data set with PANC-1 [2], in the data set on PANC-1 [3], in the data set on BXPC-3 [5] and in the data set with PANC-1 [7] was inactive. The result in the data set with BXPC-3 [8] was Active.

The record behind these values is ChEMBL document CHEMBL4765393, “Discovery of novel small molecule inhibitors of S100P with in vitro anti-metastatic effects on pancreatic cancer cells” (Eur J Med Chem, 2020).
